Reference: ChEMBL document CHEMBL1165860, “Synthesis and potential cytotoxic activity of new phenanthrylphenol-pyrrolobenzodiazepines” (2010)
Activity calls are given as the source filed them. The rule behind the calls is not given here.

Experiments:
MCF7 [1] = assay: Cell cycle arrest in human MCF7 cells assessed as accumulation at G2/M phase at 4 uM after 24 hrs using propidium iodide staining by flow cytometry; assay type: functional
Procedure, shortened: (§1)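 MCF-7 cells were grown in DMEM with 10% fetal calf serum, penicillin and streptomycin, at 37 °C in 5% CO2. They were treated for 24 h at 2 and 4 µM, with DMSO-treated cells as controls. Cells were trypsinised, fixed in ice-cold 70% ethanol at 4 °C for 30 min, and RNaseA-treated at 37 °C for 30 min. Phases were read by flow cytometry.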

[2] = Growth inhibition of human Hs 578T cells after 24 hrs by MTT assay; assay type: functional
TK-10 = assay: Growth inhibition of human TK10 cells after 24 hrs by MTT assay; assay type: functional; details: TK-10, 24 h
HL-60(TB) = assay: Growth inhibition of human HL-60(TB) cells after 24 hrs by MTT assay; assay type: functional; details: HL-60, 24 h
OVCAR-8 = assay: Growth inhibition of human OVCAR8 cells after 24 hrs by MTT assay; assay type: functional; details: OVCAR-8, 24 h
NCI-H23 = assay: Growth inhibition of human NCI-H23 cells after 24 hrs by MTT assay; assay type: functional; details: NCI-H23, 24 h
Nucleic Acid [3] = assay: Inhibition of Escherichia coli pBR322 DNA cleavage at 16 uM after 16 hrs by RED100-restriction endonuclease digestion assay; assay type: nucleic-acid assay
Procedure, shortened: (§2)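 pBR322 DNA was preincubated with compound at final 2, 4, 8, 16 and 32 µM for 16 h at 37 °C. BamHI (10 U/µl) in BamHI buffer was then added for 2 h at 37 °C. Products were separated on agarose in 0.5× Tris–acetate EDTA at 80 V for 1 h and stained with ethidium bromide. Cut and uncut DNA served as controls.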

MCF7 [4] = assay: Increase of PARP cleavage in human MCF7 cells at 4 uM after 24 hrs by Western blot analysis; assay type: functional, cell-based
Procedure, shortened: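 MCF-7 cells were grown in DMEM with 10% FCS and penicillin/streptomycin at 37 °C in 5% CO2, then treated for 24 h. Cells were lysed in ice-cold RIPA buffer with protease inhibitors and NaF. Protein was measured by Bradford assay, and 30 µg per lane was run on 12% SDS-PAGE and transferred to PVDF. Antibody steps: primary at 4 °C overnight, HRP secondary 1:2000, chemiluminescent detection.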

LOX IMVI = assay: Growth inhibition of human LOXIMVI cells after 24 hrs by MTT assay; assay type: functional
MDA-MB-231 = assay: Growth inhibition of human MDA-MB-231 cells after 24 hrs by MTT assay; assay type: functional; details: MDA-MB-231, 24 h
MCF7 [5] = assay: Cytotoxicity against human MCF7 cells at 2 uM after 24 hrs by MTT assay relative to control; assay type: functional
Procedure, shortened: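 MCF-7 cells were seeded at 10,000 cells/well in DMEM with 10% fetal calf serum. They were exposed to 0.5, 1, 2 and 4 µM for 24 h. MTT reduction to formazan was read at 570 nm, with untreated controls taken as 100% viability. DMSO-treated cells served as an additional control.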

CAKI-1 = assay: Growth inhibition of human Caki1 cells after 24 hrs by MTT assay; assay type: functional; details: CAKI-1, 24 h
MCF7 [6] = assay: Cell cycle arrest in human MCF7 cells assessed as accumulation at S phase at 2 uM after 24 hrs using propidium iodide staining by flow cytometry; assay type: functional; procedure, shortened: as §1
MCF7 [7] = assay: Cell cycle arrest in human MCF7 cells assessed as accumulation at G1 phase at 2 uM after 24 hrs using propidium iodide staining by flow cytometry; assay type: functional; procedure, shortened: as §1
MCF7 [8] = assay: Cell cycle arrest in human MCF7 cells assessed as accumulation at G0 phase after 24 hrs using propidium iodide staining by flow cytometry; assay type: functional, cell-based; procedure, shortened: as §1
KM12 = assay: Growth inhibition of human KM12 cells after 24 hrs by MTT assay; assay type: functional; details: KM12, 24 h
MOLT-4 = assay: Growth inhibition of human MOLT4 cells after 24 hrs by MTT assay; assay type: functional; details: MOLT-4, 24 h
HOP-62 = assay: Growth inhibition of human HOP62 cells after 24 hrs by MTT assay; assay type: functional; details: HOP-62, 24 h
CCRF-CEM = assay: Growth inhibition of human CCRF-CEM cells after 24 hrs by MTT assay; assay type: functional
SF-268 = assay: Growth inhibition of human SF268 cells after 24 hrs by MTT assay; assay type: functional; details: SF-268, 24 h
NCI-H226 = assay: Growth inhibition of human NCI-H226 cells after 24 hrs by MTT assay; assay type: functional; details: NCI-H226, 24 h
Malme-3M = assay: Growth inhibition of human MALME-3M cells after 24 hrs by MTT assay; assay type: functional
UACC-257 = assay: Growth inhibition of human UACC257 cells after 24 hrs by MTT assay; assay type: functional; details: UACC-257, 24 h
MCF7 [9] = assay: Cell cycle arrest in human MCF7 cells assessed as accumulation at G2/M phase at 2 uM after 24 hrs using propidium iodide staining by flow cytometry; assay type: functional; procedure, shortened: as §1
NCI-H522 = assay: Growth inhibition of human NCI-H522 cells after 24 hrs by MTT assay; assay type: functional; details: NCI-H522, 24 h
SF-539 = assay: Growth inhibition of human SF539 cells after 24 hrs by MTT assay; assay type: functional; details: SF-539, 24 h
HCT-15 = assay: Growth inhibition of human HCT15 cells after 24 hrs by MTT assay; assay type: functional; details: HCT-15, 24 h
Nucleic Acid [10] = assay: Inhibition of Escherichia coli pBR322 DNA cleavage after 16 hrs by RED100-restriction endonuclease digestion assay; assay type: nucleic-acid assay; procedure, shortened: as §2
BT-549 = assay: Growth inhibition of human BT549 cells after 24 hrs by MTT assay; assay type: functional; details: BT-549, 24 h
T47D = assay: Growth inhibition of human T47D cells after 24 hrs by MTT assay; assay type: functional
SW-620 = assay: Growth inhibition of human SW620 cells after 24 hrs by MTT assay; assay type: functional; details: SW-620, 24 h
ACHN = assay: Growth inhibition of human ACHN cells after 24 hrs by MTT assay; assay type: functional
A549 = assay: Growth inhibition of human A549 cells after 24 hrs by MTT assay; assay type: functional; details: A549, 24 h
SNB-19 = assay: Growth inhibition of human SNB19 cells after 24 hrs by MTT assay; assay type: functional; details: SNB-19, 24 h
OVCAR-4 = assay: Growth inhibition of human OVCAR4 cells after 24 hrs by MTT assay; assay type: functional; details: OVCAR-4, 24 h
786-0 = assay: Growth inhibition of human 786-0 cells after 24 hrs by MTT assay; assay type: functional; details: 786-0, 24 h
SK-MEL-5 = assay: Growth inhibition of human SK-MEL-5 cells after 24 hrs by MTT assay; assay type: functional; details: SK-MEL-5, 24 h
HT-29 = assay: Growth inhibition of human HT-29 cells after 24 hrs by MTT assay; assay type: functional; details: HT-29, 24 h
EKVX = assay: Growth inhibition of human EKVX cells after 24 hrs by MTT assay; assay type: functional
UACC-62 = assay: Growth inhibition of human UACC62 cells after 24 hrs by MTT assay; assay type: functional; details: UACC-62, 24 h

Structure (SMILES): COc1cc2c(cc1OCCCOc1ccc(-c3cc4ccccc4c4ccccc34)cc1)N=C[C@@H]1CCCN1C2=O
- Activity (MCF7 [1]): 3.94%
- GI50 [2]: 1020 nM
- GI50 (TK-10): 600 nM
- GI50 (HL-60(TB)): 170 nM
- GI50 (OVCAR-8): 420 nM
- GI50 (NCI-H23): 1410 nM
- inhibition (Nucleic Acid [3]): 100%
- Activity (MCF7 [4]): Active
- GI50 (LOX IMVI): 1020 nM
- GI50 (MDA-MB-231): 290 nM
- Activity (MCF7 [5]): <=50%
- GI50 (CAKI-1): 400 nM
- Activity (MCF7 [6]): 17.29%
- Activity (MCF7 [7]): 68.99%
- Activity (MCF7 [8]): Dose-dependent effect
- GI50 (KM12): 780 nM
- GI50 (MOLT-4): 180 nM
- GI50 (HOP-62): 1000 nM
- GI50 (CCRF-CEM): 130 nM
- GI50 (SF-268): 860 nM
- GI50 (NCI-H226): 1170 nM
- GI50 (Malme-3M): 1590 nM
- GI50 (UACC-257): 1360 nM
- Activity (MCF7 [9]): 10.7%
- GI50 (NCI-H522): 120 nM
- GI50 (SF-539): 1760 nM
- GI50 (HCT-15): 1180 nM
- inhibition (Nucleic Acid [10]): Dose-dependent effect
- GI50 (BT-549): 270 nM
- GI50 (T47D): 80 nM
- GI50 (SW-620): 510 nM
- GI50 (ACHN): 1260 nM
- GI50 (A549): 720 nM
- GI50 (SNB-19): 1160 nM
- GI50 (OVCAR-4): 580 nM
- GI50 (786-0): 700 nM
- GI50 (SK-MEL-5): 1060 nM
- GI50 (HT-29): 890 nM
- GI50 (EKVX): 1050 nM
- GI50 (UACC-62): 630 nM
